Values after ≈ are worked out from the molar mass of the structure shown.
Assays:
[1] = Growth inhibition of mouse L1210 cells after 72 hrs by MTT assay; format: functional, cell-based; conditions: L1210, 72 h
[2] = Growth inhibition of human Molt4/C8 cells after 72 hrs by MTT assay; format: functional, cell-based; conditions: MOLT-4, 72 h
[3] = Growth inhibition of human CEM cells after 72 hrs by MTT assay; format: functional, cell-based; conditions: CCRF-CEM
[4] = Growth inhibition of human HeLa cells after 72 hrs by MTT assay; format: functional, cell-based
[5] = Growth inhibition of human MIAPaCa2 cells after 72 hrs by MTT assay; format: functional, cell-based; conditions: MIA PaCa-2, 72 h
[6] = Growth inhibition of human NCI-H460 cells after 72 hrs by MTT assay; format: functional, cell-based; conditions: NCI-H460, 72 h
Outline: (§1)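 Modified NCI DTP protocol: cells in DMEM with 10% FBS, 2 mM glutamine, antibiotics, 37 °C, 5% CO2; seeded 1 × 10^4 to 3 × 10^4 cells/ml on day 0, exposed to five 10-fold dilutions (10^-8 to 10^-4 M) for 72 h; solvent control. MTT read-out; quadruplicate points in three experiments; IC50 by linear regression of growth percentages bracketing 50%.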

[7] = Growth inhibition of human SW620 cells after 72 hrs by MTT assay; format: functional, cell-based; conditions: SW-620, 72 h; outline: as §1
[8] = Growth inhibition of human MCF7 cells after 72 hrs by MTT assay; format: functional, cell-based; conditions: MCF7, 72 h; outline: as §1
[9] = Antioxidant activity assessed as DPPH radical scavenging activity at 100 uM after 20 mins relative to control; format: functional
Outline: (§2)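 Compound in DMSO added to DPPH in absolute ethanol, 0.1 mM final; absorbance at 517 nm after 20 and 60 min at room temperature. At least triplicate.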

[10] = Antioxidant activity assessed as DPPH radical scavenging activity at 100 uM after 60 mins relative to control; format: functional; outline: as §2
[11] = Antioxidant activity assessed as inhibition of AAPH-induced linoleic acid lipid peroxidation at 1 x 10^-4 M by UV-absorbance method relative to control; format: functional
Outline: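 Linoleic acid peroxidation: 16 mM sodium linoleate dispersion in 0.05 M phosphate buffer pH 7.4 at 37 °C under air, initiated by AAPH (40 mM solution); compound at 1 × 10^-4 M; oxidation followed at 234 nm. At least triplicate.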

[12] = test system: Glycine max; assay: Inhibition of soybean LOX assessed as reduction in conversion of sodium linoleate to 13-hydroperoxylinoleic acid at 1 x 10^-4 M relative to control
Outline: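 Soybean lipoxygenase incubated at room temperature with sodium linoleate (0.1 mM) and test compound (DMSO stocks); formation of 13-hydroperoxylinoleic acid read at 234 nm. Single-point screening at 1 × 10^-4 M; IC50 from several concentrations. At least triplicate.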

[13] = test system: Staphylococcus aureus; assay: Antibacterial activity against Staphylococcus aureus ATCC 6538 after 18 hrs by serial microdilution broth assay; format: functional; conditions: ATCC 6538, 18 h
Outline: (§3)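 Broth microdilution MIC per EUCAST for aerobic bacteria in Mueller-Hinton broth, serial dilution 1000 to 0.78125 µg/ml from 10 mg/ml DMSO stocks. Inoculum from trypticase soy broth cultures (18 h, 37 °C), set to 0.5 McFarland in PBS pH 7.4, diluted 1:10. 18 h aerobic incubation at 35 °C in dark, then TTC 0.5 mg/ml for 3 h, HCl-isopropanol, A490. MIC = lowest concentration giving 50% inhibition versus untreated; duplicates.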

[14] = test system: Staphylococcus aureus; assay: Antibacterial activity against methicillin sensitive Staphylococcus aureus ATCC 25923 after 18 hrs by serial microdilution broth assay; format: functional; conditions: ATCC 25923, 18 h
Outline: (§4)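 EUCAST-based broth microdilution in Mueller-Hinton broth. Glycerol stock cultures grown in trypticase soy broth 18 h at 37 °C; inoculum in PBS pH 7.4 at 0.5 McFarland, diluted 1:10 in broth. Compounds from DMSO stocks, 1000 to 0.78125 µg/ml; 18 h aerobic, 35 °C, dark. TTC 0.5 mg/ml added, 3 h, then HCl/isopropanol, A490. MIC = lowest concentration giving 50% inhibition vs untreated; duplicates, averaged.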

[15] = test system: Staphylococcus aureus; assay: Antibacterial activity against methicillin sensitive Staphylococcus aureus ATCC 25213 after 18 hrs by serial microdilution broth assay; format: functional; conditions: ATCC 25213, 18 h; outline: as §3
[16] = test system: Staphylococcus aureus; assay: Antibacterial activity against methicillin resistant Staphylococcus aureus MFBF 10682 after 18 hrs by serial microdilution broth assay; format: functional; conditions: MFBF 10682, 18 h; outline: as §4
[17] = test system: Staphylococcus aureus; assay: Antibacterial activity against methicillin resistant Staphylococcus aureus MFBF 10679 after 18 hrs by serial microdilution broth assay; format: functional; conditions: MFBF 10679, 18 h; outline: as §4
[18] = test system: Enterococcus faecalis; assay: Antibacterial activity against vancomycin susceptible Enterococcus faecalis ATCC 29212 after 18 hrs by serial microdilution broth assay; format: functional; conditions: ATCC 29212, 18 h; outline: as §3
[19] = test system: Enterococcus faecalis; assay: Antibacterial activity against vancomycin resistant Enterococcus faecalis MFBF 11419 after 18 hrs by serial microdilution broth assay; format: functional; conditions: MFBF 11419, 18 h; outline: as §4
[20] = test system: Bacillus pumilus; assay: Antibacterial activity against Bacillus pumilus NCTC 8241 after 18 hrs by serial microdilution broth assay; format: functional; conditions: NCTC 8241, 18 h; outline: as §3
[21] = test system: Bacillus cereus; assay: Antibacterial activity against Bacillus cereus ATCC 11778 after 18 hrs by serial microdilution broth assay; format: functional; conditions: ATCC 11778, 18 h; outline: as §3
[22] = test system: Bacillus spizizenii; assay: Antibacterial activity against Bacillus subtilis ATCC 6633 after 18 hrs by serial microdilution broth assay; format: functional; conditions: ATCC 6633, 18 h; outline: as §3
[23] = test system: Pseudomonas aeruginosa; assay: Antibacterial activity against Pseudomonas aeruginosa ATCC 9027 after 18 hrs by serial microdilution broth assay; format: functional; conditions: ATCC 9027, 18 h; outline: as §4
[24] = test system: Pseudomonas aeruginosa; assay: Antibacterial activity against Pseudomonas aeruginosa ATCC 27853 after 18 hrs by serial microdilution broth assay; format: functional; conditions: ATCC 27853, 18 h; outline: as §3
[25] = test system: Pseudomonas aeruginosa; assay: Antibacterial activity against multi-drug resistant Pseudomonas aeruginosa MFBF after 18 hrs by serial microdilution broth assay; format: functional; outline: as §4
[26] = test system: Escherichia coli; assay: Antibacterial activity against Escherichia coli ATCC 10535 after 18 hrs by serial microdilution broth assay; format: functional; conditions: ATCC 10535, 18 h; outline: as §3
[27] = test system: Candida albicans; assay: Antifungal activity against Candida albicans ATCC 90028 after 18 hrs by serial microdilution broth assay; format: functional; conditions: ATCC 90028, 18 h
Outline: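 Yeast microdilution in RPMI 1640 with glutamine plus 2% glucose, 1000 to 0.78125 µg/ml from 10 mg/ml DMSO stocks. Growth read with XTT (10 mg/ml) mixed 7:1 with menadione (1 mg/ml in acetone), absorbance at 540 nm. MIC taken as lowest concentration giving 50% growth inhibition versus untreated cells; tests in duplicate.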

[28] = Hemolytic activity against human RBC at 100 ug/ml after 1 hr relative to control; format: ADME, cell-based, Erythrocyte; conditions: red blood cells (RBC), read-out: Activity
[29] = Cytotoxicity against HEK cells assessed as reduction in cell viability at 3.125 to 25 ug/ml after 24 hrs by MTT assay; format: toxicity, cell-based; conditions: human, hek293, 24 h
Outline: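 HEK 293 cells, 5 × 10^3 per well, treated next day for 24 h with compound (range within 200 to 1.5625 µg/ml). MTT 0.5 mg/ml in DMEM/10% FBS, 4 h at 37 °C, 5% CO2; formazan in DMSO, A570. Viability as percent of untreated control; triplicates, three independent experiments.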

Q: Which IC50 [1] does the source give for `COc1cc(NC(C)CCCNC(=O)Nc2cc(C(F)(F)F)cc(C(F)(F)F)c2)c2ncccc2c1` (centres undefined) here?
A: 3.5 µM

Q: What about the IC50 [2] of the same compound?
A: 12 µM

Q: And the IC50 [3]?
A: 4.1 µM

Q: And the IC50 [4]?
A: 3.1 µM

Q: What about the IC50 [5] of the same compound?
A: 4.7 µM

Q: What about the IC50 [6] of the same compound?
A: 8.3 µM

Q: What about the IC50 [7] of the same compound?
A: 3.9 µM

Q: What about the IC50 [8] of the same compound?
A: 1.6 µM

Q: What about the Activity [9] of the same compound?
A: 51.7%

Q: What about the Activity [10] of the same compound?
A: 55.2%

Q: And the inhibition [11]?
A: 90.2%

Q: And the inhibition [12]?
A: 42.3%

Q: And the MIC50 [13]?
A: 1.6 µg/mL (≈ 3.11 µM)

Q: What about the MIC50 [14] of the same compound?
A: 6.3 µg/mL (≈ 12.2 µM)

Q: And the MIC50 [15]?
A: 12.5 µg/mL (≈ 24.3 µM)

Q: And the MIC50 [16]?
A: > 100 µg/mL

Q: And the MIC50 [17]?
A: > 100 µg/mL

Q: And the MIC50 [18]?
A: > 100 µg/mL

Q: What about the MIC50 [19] of the same compound?
A: > 100 µg/mL

Q: And the MIC50 [20]?
A: 12.5 µg/mL (≈ 24.3 µM)

Q: And the MIC50 [21]?
A: 100 µg/mL (≈ 194 µM)

Q: And the MIC50 [22]?
A: > 100 µg/mL

Q: What about the MIC50 [23] of the same compound?
A: 100 µg/mL (≈ 194 µM)

Q: What about the MIC50 [24] of the same compound?
A: 12.5 µg/mL (≈ 24.3 µM)

Q: What about the MIC50 [25] of the same compound?
A: > 100 µg/mL

Q: What about the MIC50 [26] of the same compound?
A: > 100 µg/mL

Q: And the MIC50 [27]?
A: > 100 µg/mL

Q: And the hemolysis at 1 h, 100 ug/ml [28]?
A: < 1%

Q: And the Activity [29]?
A: Toxic

From ChEMBL document CHEMBL3875163, “Novel urea and bis-urea primaquine derivatives with hydroxyphenyl or halogenphenyl substituents: Synthesis and biological evaluation” (Eur J Med Chem, 2016)
